Data reported in ChEMBL document CHEMBL1143599, “Design, synthesis, and antiviral activity of adenosine 5'-phosphonate analogues as chain terminators against hepatitis C virus” (J Med Chem, 2005).

Experiments:
[1] = Effective concentration against Huh 7 cells; type: functional, cell-based, Homo sapiens
Summary of the method: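 HCV subgenomic replicon cells with luciferase readout, seeded at 6000 cells/well, compound added right after seeding, 48 h incubation. Cells then lysed and luciferase activity in lysate measured. Replicon RNA reduction inferred from the luciferase drop; EC50 is the concentration giving 50% reduction of viral replication.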

[2] = Cytotoxicity determined in Huh 7 cells; type: cell-based; conditions: human
Summary of the method: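 Huh7 cells; viability read by colorimetric MTT assay. CC50 taken as the concentration that cuts cell viability by 50%.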

| Compound | EC50 [1] | CC50 [2] |
| --- | --- | --- |
| Nc1ncnc2c1ncn2[C@@H]1O[C@H](CCP(=O)(O)O)[C@@H](O)[C@H]1O | 200 µM | > 300 µM |
| CC(C)(C)C(=O)SCCOP(=O)(CC[C@H]1O[C@@H](n2cnc3c(N)ncnc32)[C@](C)(O)[C@@H]1O)OCCSC(=O)C(C)(C)C | 25 µM | 30 µM |
| C[C@@]1(O)[C@H](O)[C@@H](CCP(=O)(O)O)O[C@H]1n1cnc2c(N)ncnc21 | 35 µM | > 300 µM |
| Nc1ncnc2c1ncn2[C@@H]1O[C@H](OCP(=O)(O)O)[C@@H](O)[C@H]1O | 65 µM | > 300 µM |
| Nc1ncnc2c1ncn2[C@@H]1C[C@H](OCP(=O)(O)O)[C@@H](O)[C@H]1O | 30 µM | 300 µM |
